Laboratory results as given in ChEMBL document CHEMBL3862036, “Biphenyl Pyridazinone Derivatives as Inhaled PDE4 Inhibitors: Structural Biology and Structure-Activity Relationships” (J Med Chem, 2016).

Tests used:
Rattus norvegicus [1] = assay: Anti-inflammatory activity in Sprague-Dawley rat assessed as inhibition of LPS-induced neutrophilia at 100 ug/kg, it administered as suspension with Penn-Century micro-sprayer aerosolizer dosed 18 hrs before LPS challenge and measured 22 hrs post dose; assay type: functional; settings: inhaled or nasal
Summary of the method: (§1)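 Suspensions in PBS/0.2% Tween 80 were homogenized, with lower doses made by 1:10 dilutions. 0.2 mL was given intratracheally by MicroSprayer to isoflurane-anesthetized fasted male Sprague-Dawley rats (230–280 g). At 1 or 18 h, rats received nebulized LPS (30 mL of a 1:100 PBS dilution of 100 mg/10 mL stock) over 40 min. Four hours later, BAL neutrophils were counted by flow cytometry.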

Rattus norvegicus [2] = assay: Anti-inflammatory activity in Sprague-Dawley rat assessed as inhibition of LPS-induced neutrophilia at 100 ug/kg, it administered as dry powder with lactose carrier through Penn-Century insufflator dosed 18 hrs before LPS challenge and measured 22 hrs post dose; assay type: functional
Summary of the method: (§2)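 Compounds were micronized, comixed with lactose, and 5 mg of the mixture was insufflated intratracheally into isoflurane-anesthetized fasted male Sprague-Dawley rats (230–280 g). LPS aerosol (30 mL of a 1:100 PBS dilution of 100 mg/10 mL stock) was nebulized for 40 min at 1 or 18 h post-dose. BAL was taken 4 h later and neutrophils counted by flow cytometry. Controls: lactose alone, lactose+LPS, fluticasone (10% in lactose).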

Rattus norvegicus [3] = assay: Anti-inflammatory activity in Sprague-Dawley rat assessed as inhibition of LPS-induced neutrophilia at 10 ug/kg, it administered as dry powder with lactose carrier through Penn-Century insufflator dosed 18 hrs before LPS challenge and measured 22 hrs post dose; assay type: functional; summary of the method: as §2
Rattus norvegicus [4] = assay: Anti-inflammatory activity in Sprague-Dawley rat assessed as inhibition of LPS-induced neutrophilia at 300 ug/kg, it administered as suspension with Penn-Century micro-sprayer aerosolizer dosed 18 hrs before LPS challenge and measured 22 hrs post dose; assay type: functional; settings: inhaled or nasal; summary of the method: as §1
[5] = Inhibition of PDE4 in PBMC (unknown origin) assessed as reduction in LPS-induced TNFalpha production incubated for 24 hrs by ELISA; settings: Homo sapiens
Rattus norvegicus [6] = assay: Anti-inflammatory activity in Sprague-Dawley rat assessed as inhibition of LPS-induced neutrophilia at 10 to 1000 ug/kg, it administered as suspension with Penn-Century micro-sprayer aerosolizer dosed 1 hrs before LPS challenge and measured 5 hrs post dose; assay type: functional; settings: inhaled or nasal; summary of the method: as §1
Adenosine receptor A2a = Adenosine receptor A2a (Homo sapiens, UniProt P29274); assay: Antagonist activity at adenosine A2a receptor (unknown origin)
Sequence of Adenosine receptor A2a (P29274 whole entry): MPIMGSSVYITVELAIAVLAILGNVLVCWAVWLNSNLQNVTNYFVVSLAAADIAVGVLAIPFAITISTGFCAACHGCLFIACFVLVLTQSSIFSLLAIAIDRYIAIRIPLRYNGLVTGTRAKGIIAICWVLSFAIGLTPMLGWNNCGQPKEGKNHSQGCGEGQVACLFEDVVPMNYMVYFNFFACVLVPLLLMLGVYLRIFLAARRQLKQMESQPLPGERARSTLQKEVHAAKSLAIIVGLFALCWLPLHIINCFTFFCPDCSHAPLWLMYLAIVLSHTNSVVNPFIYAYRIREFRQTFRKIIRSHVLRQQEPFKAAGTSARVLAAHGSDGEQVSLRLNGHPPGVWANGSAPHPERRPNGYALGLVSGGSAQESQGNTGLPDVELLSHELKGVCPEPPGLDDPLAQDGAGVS

[7] = Inhibition of PDE4 in human whole blood assessed as reduction in LPS-induced TNFalpha production incubated for 24 hrs by ELISA; assay type: tissue-based
Summary of the method: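 Human whole blood was preincubated with LPS (final 1 μg/mL) for 10 min at 37 °C with rocking. 200 μL was added to wells holding increasing inhibitor concentrations in 100% DMSO. Plates were incubated 24 h at 37 °C under agitation, then placed on ice, diluted with PBS and centrifuged at 800g, 4 °C, for 15 min before TNF-α measurement.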

Rattus norvegicus [8] = assay: Anti-inflammatory activity in Sprague-Dawley rat assessed as inhibition of LPS-induced neutrophilia at 100 ug/kg, it administered as dry powder with lactose carrier through Penn-Century insufflator dosed 1 hrs before LPS challenge and measured 5 hrs post dose; assay type: functional; summary of the method: as §2
Rattus norvegicus [9] = assay: Anti-inflammatory activity in Sprague-Dawley rat assessed as inhibition of LPS-induced neutrophilia at 10 ug/kg, it administered as dry powder with lactose carrier through Penn-Century insufflator dosed 1 hrs before LPS challenge and measured 5 hrs post dose; assay type: functional; summary of the method: as §2
Adenosine receptor A2b = molecular target: T1, Adenosine receptor A2b (Homo sapiens, UniProt P29275); assay: Antagonist activity at adenosine A2b receptor (unknown origin)
T1 sequence (P29275 whole entry): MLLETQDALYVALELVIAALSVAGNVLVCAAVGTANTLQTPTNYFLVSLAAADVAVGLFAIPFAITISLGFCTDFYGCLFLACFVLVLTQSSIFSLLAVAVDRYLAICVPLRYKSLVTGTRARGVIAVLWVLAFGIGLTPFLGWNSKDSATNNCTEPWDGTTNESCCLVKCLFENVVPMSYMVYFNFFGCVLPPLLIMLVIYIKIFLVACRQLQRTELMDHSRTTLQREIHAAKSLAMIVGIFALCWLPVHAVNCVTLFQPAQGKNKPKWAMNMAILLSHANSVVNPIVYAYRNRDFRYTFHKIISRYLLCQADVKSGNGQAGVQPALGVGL

Adenosine receptor A1 = molecular target: T2, Adenosine receptor A1 (Homo sapiens, UniProt P30542); assay: Antagonist activity at adenosine A1 receptor (unknown origin)
T2 sequence (P30542 whole entry): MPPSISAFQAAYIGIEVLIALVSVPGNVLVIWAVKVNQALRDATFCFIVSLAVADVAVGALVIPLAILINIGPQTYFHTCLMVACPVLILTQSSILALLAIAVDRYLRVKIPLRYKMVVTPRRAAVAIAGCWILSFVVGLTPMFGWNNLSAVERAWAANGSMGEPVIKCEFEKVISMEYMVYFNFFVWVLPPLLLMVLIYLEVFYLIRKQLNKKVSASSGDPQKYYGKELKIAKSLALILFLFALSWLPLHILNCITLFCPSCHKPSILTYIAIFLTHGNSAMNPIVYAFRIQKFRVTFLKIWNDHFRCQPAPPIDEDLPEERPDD

Rattus norvegicus [10] = assay: Anti-inflammatory activity in Sprague-Dawley rat assessed as inhibition of LPS-induced neutrophilia at 100 ug/kg, it administered as suspension with Penn-Century micro-sprayer aerosolizer dosed 1 hrs before LPS challenge and measured 5 hrs post dose; assay type: functional; settings: inhaled or nasal; summary of the method: as §1
Rattus norvegicus [11] = assay: Anti-inflammatory activity in Sprague-Dawley rat assessed as inhibition of LPS-induced neutrophilia at 10 ug/kg, it administered as suspension with Penn-Century micro-sprayer aerosolizer dosed 1 hrs before LPS challenge and measured 5 hrs post dose; assay type: functional; settings: inhaled or nasal; summary of the method: as §1
Rattus norvegicus [12] = assay: Anti-inflammatory activity in Sprague-Dawley rat assessed as inhibition of LPS-induced neutrophilia at 30 ug/kg, it administered as suspension with Penn-Century micro-sprayer aerosolizer dosed 18 hrs before LPS challenge and measured 22 hrs post dose; assay type: functional; settings: inhaled or nasal; summary of the method: as §1
[13] = Basicity constant, pKB of the compound; assay type: physicochemical
[14] = Pro-inflammatory activity in Sprague-Dawley rat assessed as induction of neutrophilia at 1000 ug/kg, it administered as dry powder with lactose carrier through Penn-Century insufflator; settings: in vivo, inhaled_or_intranasal, 1 mg/kg
Rattus norvegicus [15] = assay: Anti-inflammatory activity in Sprague-Dawley rat assessed as inhibition of LPS-induced neutrophilia at 10 to 1000 ug/kg, it administered as suspension with Penn-Century micro-sprayer aerosolizer dosed 18 hrs before LPS challenge and measured 22 hrs post dose; assay type: functional; settings: inhaled or nasal; summary of the method: as §1
[16] = Drug metabolism in human liver S9 fraction assessed as glucuronidation in presence of PAPS and UDPGA incubated for 20 mins; assay type: ADME, subcellular; settings: read-out: Drug metabolism
Rattus norvegicus [17] = assay: Anti-inflammatory activity in Sprague-Dawley rat assessed as inhibition of LPS-induced neutrophilia at 2000 ug/kg, it administered as dry powder with lactose carrier through Penn-Century insufflator dosed 18 hrs before LPS challenge and measured 22 hrs post dose; assay type: functional; summary of the method: as §2
Rattus norvegicus [18] = assay: Anti-inflammatory activity in Sprague-Dawley rat assessed as inhibition of LPS-induced neutrophilia at 1000 ug/kg, it administered as suspension with Penn-Century micro-sprayer aerosolizer dosed 18 hrs before LPS challenge and measured 22 hrs post dose; assay type: functional; settings: inhaled or nasal; summary of the method: as §1
Rattus norvegicus [19] = assay: Anti-inflammatory activity in Sprague-Dawley rat assessed as inhibition of LPS-induced neutrophilia at 10 to 1000 ug/kg, it administered as dry powder with lactose carrier through Penn-Century insufflator dosed 1 hrs before LPS challenge and measured 5 hrs post dose; assay type: functional; summary of the method: as §2
[20] = Drug metabolism in human liver S9 fraction assessed as sulfonation in presence of PAPS and UDPGA incubated for 20 mins; assay type: ADME, subcellular; settings: read-out: Drug metabolism
Rattus norvegicus [21] = assay: Toxicity in Sprague-Dawley rat model of LPS-induced neutrophilia assessed as induction of irritation in lungs at 1000 ug/kg, it administered as dry powder with lactose carrier through Penn-Century insufflator dosed 18 hrs before LPS challenge and measured 22 hrs post dose; assay type: organism-based; settings: in vivo, inhaled_or_intranasal, 1 mg/kg
Rattus norvegicus [22] = assay: Anti-inflammatory activity in Sprague-Dawley rat assessed as inhibition of LPS-induced neutrophilia at 1000 ug/kg, it administered as dry powder with lactose carrier through Penn-Century insufflator dosed 1 hrs before LPS challenge and measured 5 hrs post dose; assay type: functional; summary of the method: as §2
[23] = molecular target: 3',5'-cyclic-AMP phosphodiesterase 4B (Homo sapiens, UniProt Q07343); assay: Inhibition of human recombinant PDE4B1 assessed as reduction in [3H]cAMP hydrolysis to [3H]AMP incubated for 60 mins by PDE-SPA assay
Sequence of 3',5'-cyclic-AMP phosphodiesterase 4B (Q07343 whole entry): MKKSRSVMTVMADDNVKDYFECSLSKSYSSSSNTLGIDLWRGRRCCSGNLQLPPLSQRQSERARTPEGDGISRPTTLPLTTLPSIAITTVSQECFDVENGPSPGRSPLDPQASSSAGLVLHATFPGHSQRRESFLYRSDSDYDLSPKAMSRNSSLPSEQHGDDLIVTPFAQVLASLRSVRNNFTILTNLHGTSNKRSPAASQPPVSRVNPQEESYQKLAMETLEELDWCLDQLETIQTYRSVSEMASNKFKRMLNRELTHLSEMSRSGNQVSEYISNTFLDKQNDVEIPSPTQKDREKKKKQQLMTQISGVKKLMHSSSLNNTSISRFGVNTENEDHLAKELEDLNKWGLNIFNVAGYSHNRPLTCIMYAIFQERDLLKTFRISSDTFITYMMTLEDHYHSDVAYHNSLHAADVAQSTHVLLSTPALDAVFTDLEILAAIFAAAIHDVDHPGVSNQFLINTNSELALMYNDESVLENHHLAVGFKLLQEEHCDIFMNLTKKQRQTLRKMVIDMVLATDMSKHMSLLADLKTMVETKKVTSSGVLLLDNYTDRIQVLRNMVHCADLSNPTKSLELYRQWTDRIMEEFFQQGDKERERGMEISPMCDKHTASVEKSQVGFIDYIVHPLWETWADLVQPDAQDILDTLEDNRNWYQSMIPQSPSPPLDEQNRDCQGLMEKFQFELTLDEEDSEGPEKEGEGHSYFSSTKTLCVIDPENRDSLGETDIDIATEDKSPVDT

[24] = Selectivity index, ratio of IC50 for adenosine A1/A2a/A2b receptor (unknown origin) to IC50 for inhibition of PDE4 in PBMC (unknown origin) assessed as reduction in LPS-induced TNFalpha production; set-up: species or system Homo sapiens
Rattus norvegicus [25] = assay: Anti-inflammatory activity in Sprague-Dawley rat assessed as inhibition of LPS-induced neutrophilia at 6000 ug/kg, it administered as dry powder with lactose carrier through Penn-Century insufflator dosed 18 hrs before LPS challenge and measured 22 hrs post dose; assay type: functional; summary of the method: as §2
Rattus norvegicus [26] = assay: Anti-inflammatory activity in Sprague-Dawley rat assessed as inhibition of LPS-induced neutrophilia at 1000 ug/kg, it administered as suspension with Penn-Century micro-sprayer aerosolizer dosed 1 hrs before LPS challenge and measured 5 hrs post dose; assay type: functional; settings: inhaled or nasal; summary of the method: as §1

Row | SMILES | inhibition in vivo at 0.3 mg/kg (Rattus norvegicus [4]) [%] | IC50 [5] [nM] | ED50 (Rattus norvegicus [6]) [mg/kg] | IC50 (Adenosine receptor A2a) [nM] | IC50 [7] [nM] | IC50 (Adenosine receptor A2b) [nM] | IC50 (Adenosine receptor A1) [nM] | inhibition in vivo at 0.1 mg/kg (Rattus norvegicus [10]) [%] | fold change (FC) [14] | inhibition in vivo at 1 mg/kg (Rattus norvegicus [18]) [%] | other results
1 | CCn1nc(-c2cccc(-c3ccc(CC(=O)NCCN4CCCCC4)cc3)c2)cc(NC(=O)Nc2c(Cl)cncc2Cl)c1=O | 47 | 0.52 | 0.089 | 105 | 374 | 90 | 31 | – | – | – | inhibition in vivo at 0.1 mg/kg (Rattus norvegicus [1]): 48%; inhibition in vivo at 0.1 mg/kg (Rattus norvegicus [2]): 39%; inhibition in vivo at 0.01 mg/kg (Rattus norvegicus [3]): 42%; inhibition in vivo at 0.1 mg/kg (Rattus norvegicus [8]): 42%; inhibition in vivo at 0.01 mg/kg (Rattus norvegicus [9]): 48%
2 | CCn1nc(-c2cccc(-c3cc(C(=O)NCCCN(C)C)cc(C(=O)OC)c3)c2)cc(NC(=O)Nc2c(Cl)cncc2Cl)c1=O | 26 | 0.05 | – | > 1000 | – | > 1000 | 71 | 64 | – | – | inhibition in vivo at 0.01 mg/kg (Rattus norvegicus [11]): 52%; inhibition in vivo at 0.03 mg/kg (Rattus norvegicus [12]): 30%
3 | CCn1nc(-c2cccc(-c3cccc(C(=O)NCCN4CCCCC4)c3)c2)cc(NC(=O)Nc2c(Cl)cncc2Cl)c1=O | – | 0.43 | – | 22 | 81 | 169 | 6 | 66 | 1.1 | – | pKb [13]: 11.2
4 | CCn1nc(-c2cccc(-c3ccc(CC(=O)NCCCCCCCN(C)CCO)cc3)c2)cc(NC(=O)Nc2c(Cl)cncc2Cl)c1=O | – | 0.57 | – | 86 | 323 | 94 | 61 | 69 | 1.9 | – | inhibition in vivo at 0.1 mg/kg (Rattus norvegicus [8]): 23%; ED50 (Rattus norvegicus [15]): 0.091 mg/kg
5 | CCn1nc(-c2cccc(-c3cccc(O)c3)c2)cc(NC(=O)Nc2c(Cl)cncc2Cl)c1=O | – | 0.7 | 0.416 | 168 | 95 | 172 | 87 | – | – | 0 | metabolised at 20 min [16]: 21%; inhibition in vivo at 2 mg/kg (Rattus norvegicus [17]): 7%; ED50 (Rattus norvegicus [19]): 0.551 mg/kg; metabolised at 20 min [20]: 3%
6 | CCn1nc(-c2cccc(-c3cccc(C(=O)NCCN(C)C)c3)c2)cc(NC(=O)Nc2c(Cl)cncc2Cl)c1=O | – | 0.3 | 0.0035 | 28 | 425 | 77 | 2 | 70 | 3.2 | 38 | Activity (Rattus norvegicus [21]): Toxic; inhibition in vivo at 1 mg/kg (Rattus norvegicus [22]): 8%; inhibition in vivo at 0.01 mg/kg (Rattus norvegicus [9]): 38%
7 | CCn1nc(-c2cccc(-c3cc(C(=O)NC4CC4)cc(C(=O)NC4CCN(Cc5ccccc5)CC4)c3)c2)cc(NC(=O)Nc2c(Cl)cncc2Cl)c1=O | 60 | 0.29 | 0.029 | > 1000 | – | > 1000 | > 1000 | – | – | – | inhibition in vivo at 0.1 mg/kg (Rattus norvegicus [1]): 45%; inhibition in vivo at 0.03 mg/kg (Rattus norvegicus [12]): 49%; IC50 [23]: 0.22 nM; Ratio IC50 [24]: >1000
8 | O=C(Nc1c(Cl)cncc1Cl)c1ccc(OC(F)F)c(OCC2CC2)c1 [ROFLUMILAST] | – | 4 | 0.126 | > 1000 | 36 | > 1000 | > 1000 | – | – | 24 | inhibition in vivo at 6 mg/kg (Rattus norvegicus [25]): 37%; inhibition in vivo at 1 mg/kg (Rattus norvegicus [26]): 80%; ED50 (Rattus norvegicus [19]): 0.204 mg/kg; ED50 (Rattus norvegicus [15]): > 1 mg/kg
